The compounds below were run against T1, Oxytocin receptor (Rattus norvegicus) (UniProt P70536) (assay: (§1) Uterotonic activity against OT receptor in Wistar rat in absence of magnesium).
T1 sequence (whole entry): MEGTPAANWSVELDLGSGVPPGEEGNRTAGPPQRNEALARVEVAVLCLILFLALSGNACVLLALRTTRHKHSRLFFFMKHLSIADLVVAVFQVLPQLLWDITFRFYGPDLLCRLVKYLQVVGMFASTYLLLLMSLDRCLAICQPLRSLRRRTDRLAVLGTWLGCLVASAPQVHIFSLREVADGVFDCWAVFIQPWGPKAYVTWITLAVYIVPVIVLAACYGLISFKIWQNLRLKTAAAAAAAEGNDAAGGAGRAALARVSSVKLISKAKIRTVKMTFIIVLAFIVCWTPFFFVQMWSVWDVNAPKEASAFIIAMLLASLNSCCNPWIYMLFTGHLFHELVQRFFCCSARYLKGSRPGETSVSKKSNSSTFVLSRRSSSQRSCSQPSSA
Assay type: functional
In short: (§2)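 Isolated uterus from female Wistar rats estrogenized 48 h beforehand, tested in vitro without magnesium ions. Synthetic oxytocin served as standard. Dose-response curves from single administrations or cumulative dosing without washing. Values are means of three to five separate experiments.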
Compound `CC(C)[C@@H]1NC(=O)[C@H](C)N(Cc2ccccc2)C(=O)[C@H](Cc2ccc(O)cc2)NC(=O)CC2(CCCCC2)SSC[C@H](C(=O)N2CCC[C@H]2C(=O)N[C@@H](CCCN=C(N)N)C(=O)NCC(N)=O)NC(=O)[C@H](CC(N)=O)NC1=O` has an Activity of 0 IU/mg.

These compounds were tested against T2, Oxytocin receptor (Rattus norvegicus, UniProt P70536) (assay: as §1).
T2 sequence (P70536 whole entry): T1 sequence (whole entry)
Assay type: functional
In short: as §2
`NC(=O)CC[C@@H]1NC(=O)[C@H](Cc2ccccc2)NC(=O)[C@H](Cc2ccc(O)cc2)NC(=O)[C@@](N)(CO)CSSC[C@@H](C(=O)N2CCC[C@H]2C(=O)N[C@@H](CCCN=C(N)N)C(=O)NCC(N)=O)NC(=O)[C@H](CC(N)=O)NC1=O` [listing 1 of 2 here] showed a pA2 of 6.4. `CC(C)C[C@H](NC(=O)[C@@H]1CCCN1C(=O)[C@@H]1CSSCCC(=O)N2CCN(C(=O)[C@@H]2Cc2ccccc2)[C@@H](Cc2ccccc2)C(=O)N[C@@H](CCC(N)=O)C(=O)N[C@@H](CC(N)=O)C(=O)N1)C(=O)NCC(N)=O` [listing 1 of 2 here] showed a pA2 of 6.5. `CC(C)C[C@H](NC(=O)[C@@H]1CCCN1C(=O)[C@@H]1CSSC2(CCCCC2)CC(=O)N2CCN(C(=O)[C@@H]2Cc2ccccc2)[C@@H](Cc2ccccc2)C(=O)N[C@@H](CCC(N)=O)C(=O)N[C@@H](CC(N)=O)C(=O)N1)C(=O)NCC(N)=O` [listing 1 of 2 here] showed a pA2 of 6.72. `CC(C)C[C@H](NC(=O)[C@@H]1CCCN1C(=O)[C@@H]1CSSC[C@H](N)C(=O)N2CCN(C(=O)[C@@H]2Cc2ccccc2)[C@@H](Cc2ccccc2)C(=O)N[C@@H](CCC(N)=O)C(=O)N[C@@H](CC(N)=O)C(=O)N1)C(=O)NCC(N)=O` [listing 1 of 2 here] gave a pA2 of 6.82.

Species on record: Rattus norvegicus
Assay: Antidiuretic activity against V2 receptor in Wistar rat at antidiuresis half life of 60 min
Assay type: functional, Urine
Compound `CC(C)[C@@H]1NC(=O)[C@H](C)N(Cc2ccccc2)C(=O)[C@H](Cc2ccc(O)cc2)NC(=O)CCSSC[C@@H](C(=O)N2CCC[C@H]2C(=O)N[C@@H](CCCN=C(N)N)C(=O)NCC(N)=O)NC(=O)[C@H](CC(N)=O)NC1=O` has an Activity of less than 0.04 IU/mg. For `CC(C)[C@@H]1NC(=O)[C@H](C)N(Cc2ccccc2)C(=O)[C@H](Cc2ccc(O)cc2)NC(=O)[C@@H](N)CSSC[C@@H](C(=O)N2CCC[C@H]2C(=O)N[C@@H](CCCN=C(N)N)C(=O)NCC(N)=O)NC(=O)[C@H](CC(N)=O)NC1=O`, the Activity was less than 0.04 IU/mg. `CC(C)C[C@H](NC(=O)[C@@H]1CCCN1C(=O)[C@@H]1CSSC2(CCCCC2)CC(=O)N2CCN(C(=O)[C@@H]2Cc2ccccc2)[C@@H](Cc2ccccc2)C(=O)N[C@@H](CCC(N)=O)C(=O)N[C@@H](CC(N)=O)C(=O)N1)C(=O)NCC(N)=O` [listing 2 of 2 here] showed an Activity of less than 0.04 IU/mg. `NC(=O)CC[C@@H]1NC(=O)[C@H](Cc2ccccc2)NC(=O)[C@H](Cc2ccc(O)cc2)NC(=O)[C@@](N)(CO)CSSC[C@@H](C(=O)N2CCC[C@H]2C(=O)N[C@@H](CCCN=C(N)N)C(=O)NCC(N)=O)NC(=O)[C@H](CC(N)=O)NC1=O` [listing 2 of 2 here] was tested, and the Activity was 4.5 IU/mg. Compound `CC(C)C[C@H](NC(=O)[C@@H]1CCCN1C(=O)[C@@H]1CSSC[C@H](N)C(=O)N2CCN(C(=O)[C@@H]2Cc2ccccc2)[C@@H](Cc2ccccc2)C(=O)N[C@@H](CCC(N)=O)C(=O)N[C@@H](CC(N)=O)C(=O)N1)C(=O)NCC(N)=O` [listing 2 of 2 here] has an Activity of less than 0.04 IU/mg. With `CC(C)C[C@H](NC(=O)[C@@H]1CCCN1C(=O)[C@@H]1CSSCCC(=O)N2CCN(C(=O)[C@@H]2Cc2ccccc2)[C@@H](Cc2ccccc2)C(=O)N[C@@H](CCC(N)=O)C(=O)N[C@@H](CC(N)=O)C(=O)N1)C(=O)NCC(N)=O` [listing 2 of 2 here] the Activity was less than 0.04 IU/mg. For `CC(C)[C@@H]1NC(=O)[C@H](C)N(Cc2ccccc2)C(=O)[C@H](Cc2ccc(O)cc2)NC(=O)CC2(CCCCC2)SSC[C@@H](C(=O)N2CCC[C@H]2C(=O)N[C@@H](CCCN=C(N)N)C(=O)NCC(N)=O)NC(=O)[C@H](CC(N)=O)NC1=O`, the Activity was less than 0.04 IU/mg.

Species on record: Rattus norvegicus
Assay: Antidiuretic activity against V2 receptor in Wistar rat at antidiuresis half life of 200 min
Assay type: functional, Urine
For `NC(=O)CC[C@@H]1NC(=O)[C@H](Cc2ccccc2)NC(=O)[C@H](Cc2ccc(O)cc2)NC(=O)[C@@](N)(CO)CSSC[C@@H](C(=O)N2CCC[C@H]2C(=O)N[C@@H](CCCN=C(N)N)C(=O)NCC(N)=O)NC(=O)[C@H](CC(N)=O)NC1=O` [listing 2 of 2 here], the Activity was 22.5 IU/mg.

Each compound was assayed against Vasopressin V1a receptor (Rattus norvegicus) (UniProt P30560) (assay: Pressor activity against V1a receptor in Wistar rat).
Chain of Vasopressin V1a receptor (Rattus norvegicus) (P30560 whole entry, looked up): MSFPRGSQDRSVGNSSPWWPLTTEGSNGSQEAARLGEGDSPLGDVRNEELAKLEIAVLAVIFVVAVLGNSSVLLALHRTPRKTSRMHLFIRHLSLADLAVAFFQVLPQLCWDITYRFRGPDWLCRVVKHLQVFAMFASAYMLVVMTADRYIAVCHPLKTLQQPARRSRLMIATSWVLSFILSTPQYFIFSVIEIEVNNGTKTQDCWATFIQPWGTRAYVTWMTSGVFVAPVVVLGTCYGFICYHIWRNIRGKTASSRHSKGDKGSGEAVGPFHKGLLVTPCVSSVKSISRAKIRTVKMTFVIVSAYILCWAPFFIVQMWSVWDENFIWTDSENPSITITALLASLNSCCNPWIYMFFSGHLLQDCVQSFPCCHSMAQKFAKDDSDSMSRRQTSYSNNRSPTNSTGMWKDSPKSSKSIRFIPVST
Compound `CC(C)C[C@H](NC(=O)[C@@H]1CCCN1C(=O)[C@H]1CSSC[C@@H](N)C(=O)N2CCN(C(=O)[C@@H]2Cc2ccccc2)[C@@H](Cc2ccccc2)C(=O)N[C@@H](CCC(N)=O)C(=O)N[C@@H](CC(N)=O)C(=O)N1)C(=O)NCC(N)=O` has a pressor activity of 0 IU/mg. Compound `CC(C)[C@@H]1NC(=O)[C@H](C)N(Cc2ccccc2)C(=O)[C@H](Cc2ccc(O)cc2)NC(=O)CCSSC[C@H](C(=O)N2CCC[C@H]2C(=O)N[C@@H](CCCN=C(N)N)C(=O)NCC(N)=O)NC(=O)[C@H](CC(N)=O)NC1=O` has a pressor activity of 0 IU/mg. `CC(C)[C@@H]1NC(=O)[C@H](C)N(Cc2ccccc2)C(=O)[C@H](Cc2ccc(O)cc2)NC(=O)[C@H](N)CSSC[C@H](C(=O)N2CCC[C@H]2C(=O)N[C@@H](CCCN=C(N)N)C(=O)NCC(N)=O)NC(=O)[C@H](CC(N)=O)NC1=O` gave a pressor activity of 0 IU/mg. For `CC(C)[C@@H]1NC(=O)[C@H](C)N(Cc2ccccc2)C(=O)[C@H](Cc2ccc(O)cc2)NC(=O)CC2(CCCCC2)SSC[C@H](C(=O)N2CCC[C@H]2C(=O)N[C@@H](CCCN=C(N)N)C(=O)NCC(N)=O)NC(=O)[C@H](CC(N)=O)NC1=O`, the pressor activity was 0 IU/mg. With `CC(C)C[C@H](NC(=O)[C@@H]1CCCN1C(=O)[C@H]1CSSC2(CCCCC2)CC(=O)N2CCN(C(=O)[C@@H]2Cc2ccccc2)[C@@H](Cc2ccccc2)C(=O)N[C@@H](CCC(N)=O)C(=O)N[C@@H](CC(N)=O)C(=O)N1)C(=O)NCC(N)=O` the pressor activity was 0 IU/mg. `CC(C)C[C@H](NC(=O)[C@@H]1CCCN1C(=O)[C@H]1CSSCCC(=O)N2CCN(C(=O)[C@@H]2Cc2ccccc2)[C@@H](Cc2ccccc2)C(=O)N[C@@H](CCC(N)=O)C(=O)N[C@@H](CC(N)=O)C(=O)N1)C(=O)NCC(N)=O` gave a pressor activity of 0 IU/mg. With `NC(=O)CC[C@@H]1NC(=O)[C@H](Cc2ccccc2)NC(=O)[C@H](Cc2ccc(O)cc2)NC(=O)[C@@](N)(CO)CSSC[C@H](C(=O)N2CCC[C@H]2C(=O)N[C@@H](CCCN=C(N)N)C(=O)NCC(N)=O)NC(=O)[C@H](CC(N)=O)NC1=O` the pressor activity was 0.18 IU/mg.

From ChEMBL document CHEMBL1139009, “Analogues of neurohypophyseal hormones, oxytocin and arginine vasopressin, conformationally restricted in the N-terminal part of the molecule” (J Med Chem, 2006)
